Activity calls are given as the source filed them. The rule behind the calls is not given here.

The source of these data is ChEMBL document CHEMBL1777776, “Identification of 2-mercaptohexanoic acids as dual inhibitors of 5-lipoxygenase and microsomal prostaglandin E₂ synthase-1” (Bioorg Med Chem, 2011).

Experiment [1] deals with T1, Polyunsaturated fatty acid 5-lipoxygenase (Homo sapiens, UniProt P09917).
T1 sequence (P09917 whole entry): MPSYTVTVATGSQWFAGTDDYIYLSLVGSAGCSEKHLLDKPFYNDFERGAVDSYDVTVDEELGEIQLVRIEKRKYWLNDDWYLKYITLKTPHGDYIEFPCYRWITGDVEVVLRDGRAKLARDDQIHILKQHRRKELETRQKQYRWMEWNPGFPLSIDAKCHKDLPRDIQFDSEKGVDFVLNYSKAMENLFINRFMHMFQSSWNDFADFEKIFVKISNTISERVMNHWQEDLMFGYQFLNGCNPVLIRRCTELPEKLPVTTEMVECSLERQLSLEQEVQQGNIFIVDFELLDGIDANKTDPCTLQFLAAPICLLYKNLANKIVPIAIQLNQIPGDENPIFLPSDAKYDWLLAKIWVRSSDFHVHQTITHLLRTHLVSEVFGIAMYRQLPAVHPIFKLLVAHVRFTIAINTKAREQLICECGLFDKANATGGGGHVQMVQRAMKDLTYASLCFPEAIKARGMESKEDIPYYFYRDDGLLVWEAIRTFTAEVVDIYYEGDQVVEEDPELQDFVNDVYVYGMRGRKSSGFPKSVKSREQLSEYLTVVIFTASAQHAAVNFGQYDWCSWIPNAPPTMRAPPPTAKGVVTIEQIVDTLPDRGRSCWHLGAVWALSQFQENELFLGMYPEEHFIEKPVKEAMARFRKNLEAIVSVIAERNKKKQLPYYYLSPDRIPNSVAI
Kind of experiment: Inhibition of human recombinant 5-lipoxygenase expressed in Escherichia coli BL21 assessed as enzyme product formation using arachidonic acid as substrate after 10 mins by RP-HPLC analysis. The gist of the method:
(§1)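 Human 5-LO expressed in E. coli BL21 (pT3-5LO), affinity-purified and used at once. 0.5 µg enzyme in 1 ml PBS/EDTA with 1 mM ATP preincubated with compound 5–10 min at 4 °C, then warmed 30 s at 37 °C. Reaction started with 2 mM CaCl₂ and AA (routinely 20 µM), with or without 1 µM 13(S)-HpODE. Run 10 min at 37 °C, stopped with ice-cold methanol, products analysed by HPLC. Washout: 10-fold dilution (10 to 1 µM).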

The target in experiment [2] is T2, Polyunsaturated fatty acid lipoxygenase ALOX12 (Homo sapiens) (UniProt P18054).
T2 sequence (whole entry): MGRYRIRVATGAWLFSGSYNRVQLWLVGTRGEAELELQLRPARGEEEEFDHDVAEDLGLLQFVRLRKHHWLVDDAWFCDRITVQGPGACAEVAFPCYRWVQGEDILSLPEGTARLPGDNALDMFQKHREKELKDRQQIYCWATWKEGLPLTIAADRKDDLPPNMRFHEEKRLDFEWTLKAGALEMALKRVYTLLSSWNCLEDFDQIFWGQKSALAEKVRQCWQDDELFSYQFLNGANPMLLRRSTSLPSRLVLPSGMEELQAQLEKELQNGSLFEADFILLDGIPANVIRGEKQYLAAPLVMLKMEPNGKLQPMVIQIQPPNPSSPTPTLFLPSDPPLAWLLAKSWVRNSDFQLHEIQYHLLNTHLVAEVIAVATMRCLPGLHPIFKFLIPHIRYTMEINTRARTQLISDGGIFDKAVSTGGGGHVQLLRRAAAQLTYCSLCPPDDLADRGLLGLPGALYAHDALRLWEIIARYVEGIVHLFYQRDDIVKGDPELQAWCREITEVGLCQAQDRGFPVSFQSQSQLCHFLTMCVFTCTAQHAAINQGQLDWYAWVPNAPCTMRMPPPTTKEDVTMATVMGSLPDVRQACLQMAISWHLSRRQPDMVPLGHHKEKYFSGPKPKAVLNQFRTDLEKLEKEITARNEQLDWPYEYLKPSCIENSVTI
Kind of experiment: Inhibition of 12-lipoxygenase in A23187-stimulated human PMNL assessed as reduction of 12(S)-H(P)ETE formation up to 10 uM preincubated 15 mins by RP-HPLC analysis in presence of exogenous arachidonic acid. The method in brief:
(§2)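 Freshly isolated human PMNL (5 × 10⁶/ml PGC buffer: PBS pH 7.4, 1 mg/ml glucose, 1 mM CaCl₂) preincubated with compound 15 min at 37 °C. Stimulated with 2.5 µM A23187 plus exogenous AA for 10 min at 37 °C. Stopped with methanol, PGB₁ added as internal standard, lipoxygenase products analysed by HPLC. Mean of n = 3–5.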

In experiment [3] the target is T1, Polyunsaturated fatty acid 5-lipoxygenase. Kind of experiment: Inhibition of 5-lipoxygenase in A23187-stimulated human PMNL assessed as enzyme product formation preincubated 15 mins by RP-HPLC analysis in presence of exogenous arachidonic acid. The method in brief:
as §2

The target in experiment [4] is T3, Prostaglandin G/H synthase 2 (Homo sapiens) (UniProt P35354).
T3 sequence (whole entry): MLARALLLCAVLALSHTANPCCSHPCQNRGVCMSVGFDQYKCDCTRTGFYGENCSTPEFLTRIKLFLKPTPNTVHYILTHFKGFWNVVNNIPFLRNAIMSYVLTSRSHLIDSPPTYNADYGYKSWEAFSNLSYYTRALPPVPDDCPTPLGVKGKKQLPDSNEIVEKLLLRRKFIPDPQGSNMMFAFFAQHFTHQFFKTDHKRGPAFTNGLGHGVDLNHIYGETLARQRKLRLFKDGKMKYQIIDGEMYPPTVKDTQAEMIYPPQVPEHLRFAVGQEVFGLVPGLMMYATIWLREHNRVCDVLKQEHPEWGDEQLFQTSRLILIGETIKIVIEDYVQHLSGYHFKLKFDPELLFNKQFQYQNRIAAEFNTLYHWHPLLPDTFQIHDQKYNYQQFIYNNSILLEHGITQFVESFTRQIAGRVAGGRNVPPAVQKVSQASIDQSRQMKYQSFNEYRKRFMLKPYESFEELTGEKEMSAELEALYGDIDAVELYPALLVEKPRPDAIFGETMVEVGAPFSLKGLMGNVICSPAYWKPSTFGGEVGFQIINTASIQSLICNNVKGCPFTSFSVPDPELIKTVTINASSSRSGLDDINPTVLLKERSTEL
Kind of experiment: Inhibition of human recombinant COX2 assessed as residual activity at 10 uM after 5 mins. The method in brief: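 Ovine COX-1 (50 units) or human recombinant COX-2 (20 units) in 1 ml 100 mM Tris pH 8 with 5 mM glutathione, 5 µM haemoglobin and 100 µM EDTA. Preincubated with 10 µM compound 5 min at 4 °C, warmed 60 s at 37 °C. Started with AA (5 µM for COX-1, 2 µM for COX-2), run 5 min at 37 °C. 12-HHT extracted and analysed by HPLC. n = 3.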

The target in experiment [5] is T4, Polyunsaturated fatty acid 5-lipoxygenase (Homo sapiens) (UniProt P09917).
T4 sequence (whole entry): T1 sequence (P09917 whole entry)
Kind of experiment: Inhibition of human recombinant 5-lipoxygenase expressed in Escherichia coli BL21 assessed as enzyme product formation measured after washout. The gist of the method:
as §1

The target in experiment [6] is T4, Polyunsaturated fatty acid 5-lipoxygenase (Homo sapiens). Kind of experiment: Inhibition of 5-lipoxygenase in LPS/fMLP-stimulated human PMNL assessed as enzyme product formation preincubated 15 mins by ELISA analysis. Conditions: in the assay text read “10 mins” for “15 mins”. The gist of the method: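 Human PMNL in PBS/glucose primed with 1 µg/ml LPS for 10 min at 37 °C, then 0.3 U/ml adenosine deaminase added. After another 10 min, cells given compound (0.3–10 µM) for 10 min, then stimulated with 1 µM fMLP. LTB₄ measured by ELISA.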
(ELISA stands for enzyme-linked immunosorbent assay.)

With `CCCCC(Sc1ccc(OCCCOc2ccc(-c3ccccc3)cc2)cc1)C(=O)O` (stereo unspecified), the values for the IC50 in experiment [1] and in experiment [3] were 3.5 µM and 0.9 µM, respectively. The inhibition result in experiment [2] and in experiment [4] was “inactive” throughout. Also, the inhibition entry in experiment [5] and in experiment [6] was “Active” throughout.
